Sampled rows, rich in hits. Any-hit rate of the full collection: about 2.3%.
CHT inh: inhibitors of human choline transporter CHT; AID 488975, 2010; High affinity choline transporter 1 (Homo sapiens), Q9GZV3; B-score at 10 µM; CHT-expressing cells, membrane potential dye, choline response; stronger effect = lower value; hit rate 0.86% among 310,000;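 active = B-score over 3 SD under the library average, and starting fluorescence ratio not unusually high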;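 note: choline stimulus applied at its EC90 after an EC20 pre-addition; B-score computed on integrated fluorescence ratio after choline addition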
NR2F2 inh: NR2F2 transcriptional activity inhibitors, primary screen, cell-based, luciferase reporter, HEK293T, luminescence; AID 686940, 2013; HEK293T NGFI-A luciferase reporter; inhibition, % at 8.6 µM; hit rate 0.7% among 370,000;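 active = inhibition above a per-plate cutoff, mean inhibition of test wells between control levels plus 3 SD, cut at about 38% in these data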;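 note: cells cotransfected with COUP-TFII expression vector driving the NGFI-A reporter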
Target sequence (P24468 whole entry, looked up): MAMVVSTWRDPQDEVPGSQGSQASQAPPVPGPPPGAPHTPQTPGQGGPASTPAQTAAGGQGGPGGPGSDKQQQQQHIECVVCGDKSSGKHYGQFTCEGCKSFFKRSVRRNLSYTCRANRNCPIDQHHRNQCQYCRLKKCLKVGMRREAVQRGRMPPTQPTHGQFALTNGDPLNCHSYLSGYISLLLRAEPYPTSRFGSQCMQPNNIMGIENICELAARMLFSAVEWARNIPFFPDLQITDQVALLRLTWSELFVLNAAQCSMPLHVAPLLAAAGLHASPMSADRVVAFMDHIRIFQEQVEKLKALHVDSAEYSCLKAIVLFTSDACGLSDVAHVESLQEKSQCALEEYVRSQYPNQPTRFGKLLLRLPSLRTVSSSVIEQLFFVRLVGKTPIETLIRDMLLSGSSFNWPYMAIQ
NR2E3 ag-1: inhibitors of NR2E3-RetCOR corepressor binding, primary screen, NR2E3 agonist project, biochemical, TR-FRET, GST-NR2E3, biotin-RetCOR; 1536-well; inhibition of corepressor binding, % at 4.78 µM; hit rate 0.12% among 320,000;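 active = percent inhibition above the cutoff of mean plus 3 SD of all tested compounds, set per screening campaign, cut at about 20% in these data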
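Assay system: NR2E3–RetCOR corepressor complex. Quantity: 1.35 nM GST-NR2E3. Buffer or medium: pH 7.5 Tris-based buffer. Reagent: biotinylated RetCOR corepressor at 7 nM final. Schedule: 5 h at 4 °C. Detection: TR-FRET, emission read at 617 and 671 nm. Replicates: one well per compound, singlicate testing.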
GalR3 antagonist: GalR3 antagonists in HEK293 cells, primary screen, cell-based, fluorescence readout | Galanin receptor type 3 (Homo sapiens), O60755 | HEK293 GalR3-CNG cAMP membrane potential fluorescence; galR3 body fused to GalR1 C-terminus | inhibition, % at 3 µM | hit rate 0.44% among 360,000 | AID 651719, 2012;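 active = inhibition above the screen-wide average plus 3 SD, cut at about 13% in these data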;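 note: forskolin and galanin both at EC90 stimulate the cells; cAMP rise reported by CNG channel membrane potential dye signal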
Target sequence (O60755 1-299 limits assumed): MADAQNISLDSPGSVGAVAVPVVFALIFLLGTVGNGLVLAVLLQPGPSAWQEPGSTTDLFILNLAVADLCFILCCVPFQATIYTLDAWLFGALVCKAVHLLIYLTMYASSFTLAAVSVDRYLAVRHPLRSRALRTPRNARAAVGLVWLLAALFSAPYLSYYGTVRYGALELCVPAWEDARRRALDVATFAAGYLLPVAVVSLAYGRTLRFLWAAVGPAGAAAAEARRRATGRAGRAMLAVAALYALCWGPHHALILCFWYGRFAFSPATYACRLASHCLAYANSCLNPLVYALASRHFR
CHT PAM: CHT positive allosteric modulators, primary screen, cell-based, membrane potential dye, choline EC20; High affinity choline transporter 1 (Homo sapiens), Q9GZV3; CHT-expressing cells; stronger effect = higher value; LV-AA mutant CHT in HEK293 cells; B-score at 10 µM; hit rate 0.49% among 310,000;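 active = initial fluorescence not abnormally high and integrated response B-score, plate-corrected, over 3 SD above library mean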
NR2E3 ag-2: NR2E3 agonists in two-hybrid cells, primary screen, cell-based, luminescence, CHO-S, Gal4-NCOR/VP16-NR2E3; Photoreceptor-specific nuclear receptor (Homo sapiens), Q9Y5X4; luciferase; inhibition of corepressor binding, % at 3.98 µM; hit rate 0.35% among 360,000; AID 602229, 2012;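 active = inhibition above the mean of all tested compounds plus 3 SD, cut at about 70% in these data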;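 note: higher means lower luciferase signal from less NR2E3 corepressor binding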
NR2E3 ag confirm: NR2E3 agonist confirmation in cells, cell-based, luminescence, CHO-S two-hybrid. inhibition, % at 3.98 µM. shares compounds with NR2E3 ag-2. hit rate 51% among 2,300. CHO-S mammalian two-hybrid NR2E3-NCOR, luciferase luminescence;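 active = average inhibition above a cutoff equal to the mean inhibition of all tested compounds plus one SD, cut at about 70% in these data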
GAL4-VP16 luc: GAL4-VP16 reporter modulators, confirmation, counter-screen for NR2E3 agonist project, cell-based, luminescence, CHO-S, high throughput. shares compounds with NR2E3 ag-2. CHO-S GAL4-VP16 luciferase reporter. inhibition, % at 3.98 µM. hit rate 29% among 2,300;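 active = mean inhibition above a cutoff equal to the average over all tested compounds plus one standard deviation, cut at about 70% in these data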;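 note: luciferase from a UAS reporter driven by GAL4-VP16 transactivation; higher means less reporter light so more repression of VP16 activity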
GalR3 antag conf: GalR3 antagonist hit confirmation, cell-based, fluorescence, triplicate; shares compounds with GalR3 antagonist; HEK293 GalR3 CNG cAMP biosensor, membrane potential fluorescence; galR3 fused to GalR1 carboxy tail; challenged with forskolin and galanin at EC90; inhibition, % at 3 µM; hit rate 59% among 1,600; AID 652245, 2013;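 active = inhibition above the primary screen's cutoff, the mean inhibition of all screened compounds plus 3 SD, cut at about 13% in these data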
CNG parental: nonspecific cAMP agonists in parental HEK-CNG cells, counter-screen for GalR3 antagonist project, cell-based, fluorescence, high throughput. shares compounds with GalR3 antagonist. HEK293-CNG parental cells, cAMP membrane potential fluorescence; normalised: DMSO wells 0%, forskolin wells 100%. activation, % at 3 µM. hit rate 10% among 1,600. AID 652268, 2013; in the data active = activation above about 1.3%
VP16 Luc counter: Gal4-VP16 luciferase reporter inhibitors, counter-screen for COUP-TFII antagonist project, cell-based, luminescence, HEK293 | inhibition, % at 8.5 µM | shares compounds with NR2F2 inh | hit rate 25% among 2,500; in the data active = inhibition above about 13%
NR2F2 inh conf: NR2F2 transcriptional activity inhibitors, confirmation, cell-based, luciferase reporter, HEK293, triplicate; shares compounds with NR2F2 inh; HEK293 NGFI-A luciferase reporter, luminescence; inhibition, % at 8.5 µM; hit rate 45% among 2,500; AID 687008, 2013;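 active = mean inhibition over three repeats above a set limit taken from the earlier primary screen, cut at about 38% in these data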
Numbers stand for hits; - = inactive; . = no result given.

SMILES	CHT inh	NR2F2 inh	NR2E3 ag-1	GalR3 antagonist	CHT PAM	NR2E3 ag-2	NR2E3 ag confirm	GAL4-VP16 luc	VP16 Luc counter	NR2F2 inh conf	others
CCn1cc(C(=O)NC2CCCc3c2cnn3-c2cccc(C)c2C)cn1 (stereo not given)	-	64	-	97	-	105	95	88	-	50	GalR3 antag conf=114;CNG parental=-
c1ccc(-c2nnc3n2N=C(c2ccc4ccccc4c2)CS3)cc1	.	-	.	.	.	.	.	.	.	.
COc1cc(CSc2nnnn2-c2ccc(C)cc2)cc(OC)c1OC	-	69	-	96	-	98	94	84	-	54	GalR3 antag conf=98;CNG parental=-
Nn1c(SCc2ccc([N+](=O)[O-])cc2)nnc1-c1cc(-c2ccccc2)n[nH]1	.	-	.	.	.	.	.	.	.	.
COc1ccc(-c2nnc(SCc3ccccc3)n2N)cc1	-	-	-	-	-	-	.	.	.	.
Cc1ccc(S(=O)(=O)NCc2ccccc2)cc1C(=O)NCCc1ccc(S(N)(=O)=O)cc1	.	-	-	-	.	-	-	-	.	.
CCOC(=O)CCC(=O)N(CCN(C(=O)CCC(=O)OCC)c1ccccc1)c1ccccc1	-	-	-	-	-	-	.	.	.	.
[O-][n+]1c2c(c3c4non(O)c4ccc31)CCCC2	-	-	-	-	-	-	-	-	.	.
CC(C)c1cc(C(=O)N(C2CCCCC2)C2CCCCC2)no1	.	-	.	.	.	.	.	.	.	.
Cc1nc(SCc2ccc(Cl)c(Cl)c2)ncc1C(=O)O	-	-	-	-	-	-	-	-	.	.
COc1ccc(-n2c(SCC(=O)Nc3ccc4c(c3)OCCO4)nnc2-c2ccccc2)cc1	.	-	.	.	.	.	.	.	.	.
COC(=O)C[C@H]1CC[C@@H]2[C@H](COc3ccc(NC(=O)c4cnccn4)cc3C(=O)N2C)O1	.	-	.	.	.	.	.	.	.	.
CC1CCc2c(sc3ncnc(SCC(=O)Nc4ccc(C(=O)O)cc4)c23)C1 (stereo not given)	-	-	-	-	-	-	.	.	.	.
COc1cccc2c1C(=O)c1c(O)c3c(c(O)c1C2=O)CC(O)(C(C)=O)CC3OC1CC(N(C)C)C(O)C(C)O1 (stereo not given)	.	53	.	-	.	88	100	-	15	-
N#CC1=C(Nc2ccccc2)SC=C(c2ccccc2)N=C1N1CCOCC1	.	-	.	-	.	-	.	.	.	.
CC(=O)N1CCC2(CC1)C(C#N)=C(N)Oc1n[nH]c(C(F)(F)F)c12	-	-	-	.	-	-	.	.	.	.	GalR3 antag conf=-;CNG parental=-
CC(C)CCCCCCCCCCCCC(=O)NCC(=O)NC1C(C)OC(Nc2ncnc3nc[nH]c23)C(O)C1O (stereo not given)	.	78	.	-	.	72	98	97	14	82
FC(F)(F)c1cccc(Cc2noc(CN3CCC(c4ccncc4)CC3)n2)c1	-	53	-	-	-	-	78	-	-	-
O=c1c(Sc2ccccc2)c(C(F)(F)F)[nH]n1-c1ccccc1	-	-	-	-	-	-	97	74	.	.
COc1ccc(/C=C(/NC(=O)c2ccccc2)C(=O)NC2CCS(=O)(=O)C2)cc1 (stereo not given)	-	-	-	.	-	-	.	.	.	.	GalR3 antag conf=-;CNG parental=-
COCCCN1C(=O)[C@H](CC(=O)NCCC(C)C)[C@]2(C(=O)OC)CCCCC=C12	.	-	.	.	.	.	.	.	.	.
Cc1ccc(NC(=O)c2ccccc2NS(=O)(=O)c2ccc(Cl)s2)cc1	-	-	-	17	-	95	97	79	.	.	GalR3 antag conf=33;CNG parental=-
Cc1cc(/C=N/n2cnnc2)c(C)n1-c1ccc(OCc2ccc(Cl)cc2)cc1	-	68	-	41	-	102	98	87	41	88	GalR3 antag conf=64;CNG parental=-
COc1cnc(-c2ccccn2)nc1Oc1ccc(Cl)c2ccccc12	-	-	-	-	-	-	-	-	.	.
COc1ccc(CCNc2nc(C)nc3c2oc2ccccc23)cc1OC	-	40	-	-	-	73	90	73	-	-
SMILES	CHT inh	NR2F2 inh	NR2E3 ag-1	GalR3 antagonist	CHT PAM	NR2E3 ag-2	NR2E3 ag confirm	GAL4-VP16 luc	VP16 Luc counter	NR2F2 inh conf	others
CC(C)(C)N1C(=O)[C@H]2[C@@H](c3ccc(Br)cc3)N3C(=O)N(c4cccc(Br)c4)C(=O)[C@@]3(Cc3ccccc3)[C@H]2C1=O	-	.	-	.	-	-	.	.	.	.
CC(=O)c1c(C)[nH]c(C(=O)OCC(=O)Nc2ccc(C)cc2[N+](=O)[O-])c1C	-	-	-	13	-	82	98	90	.	.	GalR3 antag conf=107;CNG parental=-
CC(C)(C)c1ccc(-c2nnc(SCC(=O)Nc3ccc4cn[nH]c4c3)n2-c2ccc(Cl)cc2)cc1	.	-	.	.	.	.	.	.	.	.
CCN(CC)C(=O)c1oc2ccc(S(=O)(=O)N3CCCCCC3)cc2c1C	-	-	-	-	-	-	.	.	.	.
Cc1cc(C)nc(SCC(=O)Nc2ccnc3ccccc23)n1	-	65	-	55	-	84	92	83	-	60	GalR3 antag conf=121;CNG parental=-
O=C(CSc1nnc(-c2ccncc2)n1-c1ccccc1)Nc1cccc2ccccc12	.	-	.	.	.	.	.	.	.	.
Cc1cc(C(=O)COC(=O)c2ccccc2O)c(C)n1CC1CCCO1 (stereo not given)	.	97	-	-	.	95	89	80	89	105
Cc1cc(C(=O)COC(=O)c2cccnc2Cl)c(C)n1CC1CCCO1 (stereo not given)	-	63	-	-	-	-	-	-	-	56

Compound activity from PubChem BioAssay.
